Source: PubChem BioAssay AID588621 (Sanford-Burnham Center for Chemical Genomics, 2011)
Screen size: about 360,000 compounds; about 890 (0.25%) were called active. This is one part of a sample in which actives are shown more often than they occur. Unmarked numbers belong to inactive results.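 The calls were made as follows: active = inhibition at 20 µM, scaled per plate between control wells, above about 37% (limit read from the data); inactive = the rest.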

biological target: Tyrosine-protein phosphatase non-receptor type 5 (Homo sapiens) (UniProt P54829); test: inhibition of human PTPN5 enzyme activity – biochemical, fluorescence intensity, uHTS, primary screen (AID 588621); details: recombinant STEP, OMFP fluorogenic substrate, at 20 µM, stronger effect = higher value;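 also: 0% = DMSO with enzyme and substrate and 100% = substrate only without enzyme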
Sequence (P54829 whole entry, looked up): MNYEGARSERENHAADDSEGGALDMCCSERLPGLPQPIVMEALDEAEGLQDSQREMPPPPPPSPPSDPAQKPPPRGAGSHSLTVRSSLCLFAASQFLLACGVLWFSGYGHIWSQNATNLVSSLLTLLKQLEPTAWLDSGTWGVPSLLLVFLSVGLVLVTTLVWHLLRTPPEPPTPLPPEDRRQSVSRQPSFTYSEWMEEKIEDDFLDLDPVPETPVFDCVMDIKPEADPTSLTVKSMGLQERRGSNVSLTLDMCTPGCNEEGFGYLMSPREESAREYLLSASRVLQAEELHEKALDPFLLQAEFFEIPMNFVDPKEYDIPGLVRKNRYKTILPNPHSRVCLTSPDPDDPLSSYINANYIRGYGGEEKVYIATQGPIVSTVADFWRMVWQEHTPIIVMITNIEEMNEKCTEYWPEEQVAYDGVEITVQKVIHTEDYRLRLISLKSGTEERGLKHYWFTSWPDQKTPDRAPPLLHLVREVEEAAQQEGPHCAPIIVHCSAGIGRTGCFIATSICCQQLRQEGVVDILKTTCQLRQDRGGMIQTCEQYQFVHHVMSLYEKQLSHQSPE
Summary of the method: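 Material: STEP (striatal-enriched tyrosine phosphatase) enzyme, cell-free | Medium: 50 mM Bis-Tris pH 6.0 with 2.5 mM DTT and 0.005% Tween 20 | Read-out: Percent inhibition scaled to no-enzyme and uninhibited-enzyme controls, plate-pattern corrected | Signal: Fluorescence read at 480 nm ex / 540 nm em | Times: 20 min reaction, room temperature, in the dark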

COc1ccc(N2C(=O)/C(=C/c3ccco3)C(=O)NC2=S)cc1 was tested, and the inhibition was 63.7% (active).

Compared with CC1CC=CCC12C(=O)NC(=S)NC2=O (stereo not given), CN(C)CCN(CC1CCCN(Cc2ccccc2F)C1)C(=O)Cc1ccc(F)c(F)c1 (stereo not given) is lower in inhibition: 0% for the first, -2% for the second.

Compared with COc1ccc(-n2c(-c3ccccc3)nc3ccccc3c2=O)cc1, O=C(c1cc2nc(-c3ccccc3)cc(-c3ccccc3)n2n1)N1CCC2(CC1)OCCO2 is higher in inhibition: -0.9% for the first, 0.4% for the second.
